This passage reports Ki, MIC and inhibition results from ChEMBL document CHEMBL5325390, “1,2,4-Triazole-3-thione analogues with an arylakyl group at position 4 as metallo-β-lactamase inhibitors” (Bioorg Med Chem, 2022).

One assay addresses Beta-lactamase VIM-1 (Bacteria, UniProt Q8GDC1). Kind of assay: Binding affinity to VIM-1 (unknown origin) expressed in Escherichia coli BL21(DE3) assessed as inhibition constant by measuring rate of substrate hydrolysis by UV-Vis spectrophotometric analysis. Summed up: (§1)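 Purified MBL (1–70 nM) with 150 µM imipenem or meropenem as reporter substrate, 50 mM HEPES pH 7.5, 30 °C. Hydrolysis followed by absorbance at 300 nm without and with inhibitor (0.5 µM–1 mM). Ki from the slope of v0/vi vs [I] under a competitive model, or from Dixon plots varying inhibitor and substrate. […] Triplicate, mean ± SD.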

A short description of assay [1]: Binding affinity to VIM-2 (unknown origin) expressed in Escherichia coli BL21(DE3) assessed as inhibition constant by measuring rate of substrate hydrolysis by UV-Vis spectrophotometric analysis. In short, it runs like this:
as §1

Assay [2] in a line: Binding affinity to VIM-4 (unknown origin) expressed in Escherichia coli BL21(DE3) assessed as inhibition constant by measuring rate of substrate hydrolysis by UV-Vis spectrophotometric analysis. In short, it runs like this:
as §1

For assay [3], the target named is Metallo-beta-lactamase type 2 (Bacteria, UniProt C7C422). Kind of assay: Binding affinity to NDM1 (unknown origin) expressed in Escherichia coli BL21(DE3) assessed as inhibition constant by measuring rate of substrate hydrolysis by UV-Vis spectrophotometric analysis. Summed up: as §1
Sequence of Metallo-beta-lactamase type 2 (C7C422 whole entry): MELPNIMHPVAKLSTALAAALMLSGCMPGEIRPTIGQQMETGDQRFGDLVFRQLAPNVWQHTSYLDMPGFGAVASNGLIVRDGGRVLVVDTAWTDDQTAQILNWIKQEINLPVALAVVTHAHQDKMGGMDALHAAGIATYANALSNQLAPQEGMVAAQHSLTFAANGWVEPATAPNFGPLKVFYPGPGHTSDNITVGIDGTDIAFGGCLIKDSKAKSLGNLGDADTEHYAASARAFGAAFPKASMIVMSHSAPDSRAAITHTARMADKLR
The nature of assay [4]: Binding affinity to IMP1 (unknown origin) expressed in Escherichia coli BL21(DE3) assessed as inhibition constant by measuring rate of substrate hydrolysis by UV-Vis spectrophotometric analysis. To be noted: read-out: Ki. Summed up: as §1
Assay [5] deals with Klebsiella pneumoniae. As to the kind of experiment: Antimicrobial synergistic activity against blaVIM-1-producing multidrug-resistant Klebsiella pneumoniae 7023 clinical isolate assessed as meropenem MIC at 32 ug/ml by CLSI based broth microdilution method (reference value: 16 ug/ml). It counts as functional. The following applies: dose 32 µg/ml.
For assay [6], the system named is Klebsiella pneumoniae. Kind of assay: Antimicrobial synergistic activity against blaVIM-4-producing multidrug-resistant Klebsiella pneumoniae VA416/02 clinical isolate assessed as meropenem MIC at 32 ug/ml by CLSI based broth microdilution method (reference value: 16 ug/ml). The following applies: dose 32 µg/ml. The assay is classed as functional.
The next assay deals with Escherichia coli. As to the kind of experiment: Synergistic antimicrobial activity against blaNDM-1-producing multidrug-resistant Escherichia coli SI-004M clinical isolate assessed as meropenem MIC at 32 ug/ml by CLSI based microdilution method (reference value: 64 ug/ml). The assay is classed as functional. The following applies: dose 32 µg/ml.
Assay [7] concerns the target Metallo-beta-lactamase type 2 (Bacteria) (UniProt C7C422). As to the kind of experiment: Inhibition of NDM1 (unknown origin) expressed in Escherichia coli BL21(DE3) assessed as substrate hydrolysis at 100 uM by UV-Vis spectrophotometric analysis relative to control. Summed up:
(§2)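 Single-point screen at 100 or 200 µM inhibitor against purified MBL (1–70 nM) with 150 µM imipenem or meropenem reporter substrate, 50 mM HEPES pH 7.5, 30 °C. Initial hydrolysis rate read by absorbance at 300 nm and compared with the uninhibited reaction. Triplicate.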

Assay [8] relates to metallo-β-lactamase L1 (Stenotrophomonas maltophilia). Kind of assay: Inhibition of L1 (unknown origin) expressed in Escherichia coli BL21(DE3) assessed as substrate hydrolysis at 100 uM by UV-Vis spectrophotometric analysis relative to control.
Assay [9] concerns metallo-β-lactamase IMP-1 (Pseudomonas aeruginosa). Kind of assay: Inhibition of IMP1 (unknown origin) expressed in Escherichia coli BL21(DE3) assessed as substrate hydrolysis at 100 uM by UV-Vis spectrophotometric analysis relative to control.
Assay [10] has as its target Beta-lactamase VIM-1 (Bacteria) (UniProt Q8GDC1). As to the kind of experiment: Inhibition of VIM-1 (unknown origin) expressed in Escherichia coli BL21(DE3) assessed as substrate hydrolysis at 100 uM by UV-Vis spectrophotometric analysis relative to control. In short, it runs like this:
as §2

Assay [11] concerns metallo-β-lactamase VIM-2 (Pseudomonas aeruginosa). Kind of assay: Inhibition of VIM-2 (unknown origin) expressed in Escherichia coli BL21(DE3) assessed as substrate hydrolysis at 100 uM by UV-Vis spectrophotometric analysis relative to control.
Assay [12] has as its system metallo-β-lactamase VIM-4 (Pseudomonas aeruginosa). Kind of assay: Inhibition of VIM-4 (unknown origin) expressed in Escherichia coli BL21(DE3) assessed as substrate hydrolysis at 100 uM by UV-Vis spectrophotometric analysis relative to control.
Assay [13] deals with Metallo-beta-lactamase type 2 (Bacteria) (UniProt C7C422). Kind of assay: Inhibition of NDM1 (unknown origin) expressed in Escherichia coli BL21(DE3) assessed as substrate hydrolysis at 200 uM by UV-Vis spectrophotometric analysis relative to control. Summed up: as §2
Sequence of Metallo-beta-lactamase type 2 (Bacteria) (C7C422 whole entry): as above
For assay [14], the system named is metallo-β-lactamase IMP-1 (Pseudomonas aeruginosa). As to the kind of experiment: Inhibition of IMP1 (unknown origin) expressed in Escherichia coli BL21(DE3) assessed as substrate hydrolysis at 200 uM by UV-Vis spectrophotometric analysis relative to control.
For assay [15], the system named is metallo-β-lactamase VIM-2 (Pseudomonas aeruginosa). As to the kind of experiment: Inhibition of VIM-2 (unknown origin) expressed in Escherichia coli BL21(DE3) assessed as substrate hydrolysis at 200 uM by UV-Vis spectrophotometric analysis relative to control.
Assay [16] deals with metallo-β-lactamase VIM-4 (Pseudomonas aeruginosa). As to the kind of experiment: Inhibition of VIM-4 (unknown origin) expressed in Escherichia coli BL21(DE3) assessed as substrate hydrolysis at 200 uM by UV-Vis spectrophotometric analysis relative to control.

Some results are limits rather than exact numbers.

As for `Oc1cccc(CCn2c(-c3cccc(-c4ccccc4)c3)n[nH]c2=S)c1O`, the Ki on Beta-lactamase VIM-1 turned out to be 0.7 µM; in [1] it was 1.8 µM; in assay [2], 0.8 µM; in assay [3] (read-out: Ki), 22.4 µM; in assay [4], 20 µM. The minimum inhibitory concentration (MIC) in the assay with Klebsiella pneumoniae [5] worked out at 16 µg/mL; in the assay with Klebsiella pneumoniae [6], 4 µg/mL; in the assay on Escherichia coli, 32 µg/mL.
With `O=C(O)c1ccc(Cn2c(-c3ccccc3)n[nH]c2=S)cc1`, the Ki at Beta-lactamase VIM-1 was 3.6 µM; in assay [1], 2.7 µM; in assay [2], 1.1 µM. For the same molecule, the inhibition in [7] is less than 30%; in assay [8], 45%; in assay [9], less than 30%. The MIC in the assay on Klebsiella pneumoniae [5] was found to be 4 µg/mL; with Klebsiella pneumoniae [6] it was 2 µg/mL; with Escherichia coli it was 64 µg/mL.
Take `O=C(O)Cc1ccccc1Cn1c(-c2ccccc2)n[nH]c1=S`: the inhibition in [7] is less than 30%; in assay [10], less than 30%; in [8], less than 30%; in assay [9], less than 30%; in [11] it was 50%; in assay [12] it was less than 30%.
`COc1ccc(O)c(-c2n[nH]c(=S)n2CCc2ccccc2)c1`: the Ki at Beta-lactamase VIM-1 turned out to be 1.9 µM; in [1] it was 3.9 µM; in assay [2], 1.5 µM; in assay [3] (read-out: Ki) it was 6.8 µM; in assay [4], 20.2 µM. Further, the MIC in the assay with Klebsiella pneumoniae [5] came to 4 µg/mL; in the assay on Klebsiella pneumoniae [6], 2 µg/mL; in the assay on Escherichia coli, 64 µg/mL.
Regarding `Cc1ccccc1-c1n[nH]c(=S)n1CCc1ccc(OCc2ccccc2)cc1`, the inhibition is less than 30% in assay [7]; 47% in [10]; less than 50% in [13]; less than 30% in [9]; less than 50% in assay [14]; less than 30% in assay [11]. Besides, the inhibition in assay [15] is less than 50%; in assay [12], less than 30%; in [16] it was less than 50%.
Regarding `COc1ccc(O)c(-c2n[nH]c(=S)n2[C@@H]2C[C@H]2c2ccccc2)c1`, the Ki came to 2.2 µM on Beta-lactamase VIM-1, 2.5 µM in [2], 9.5 µM in [3] (read-out: Ki) and 4.6 µM in assay [4]. The minimal inhibitory concentration (MIC) with Klebsiella pneumoniae [5] is 4 µg/mL; in the assay with Klebsiella pneumoniae [6], 2 µg/mL; in the assay with Escherichia coli, 32 µg/mL. Moreover, the inhibition in assay [11] was 41%.
Consider `Oc1ccc(CCn2c(-c3ccccc3)n[nH]c2=S)cc1`, for which the Ki on Beta-lactamase VIM-1 came out at 2.1 µM; in assay [1], 6.1 µM; in [2] it was 2.3 µM; in [3] (read-out: Ki), 12 µM; in assay [4], 42 µM. The figures for the MIC with Klebsiella pneumoniae [5], in the assay with Klebsiella pneumoniae [6] and in the assay with Escherichia coli were 4 µg/mL, 4 µg/mL and 64 µg/mL, respectively.
`Oc1ccc(CCn2c(-c3ccccc3)n[nH]c2=S)c(O)c1`: the Ki on Beta-lactamase VIM-1 is 5.1 µM; in assay [2], 4.1 µM; in assay [3] (read-out: Ki(app)), 42 µM; in assay [4], 27 µM. The values for the MIC in the assay with Klebsiella pneumoniae [5] and in the assay on Klebsiella pneumoniae [6] were 4 µg/mL and 2 µg/mL, respectively. Further, the inhibition was less than 30% in assay [11] and less than 50% in [15].
Regarding `S=c1[nH]nc(Cc2ccccc2)n1Cc1ccccc1`, on Beta-lactamase VIM-1, the Ki was 23 µM. Further, the inhibition is less than 30% in [7]; 40% in assay [8]; 57% in [9]; less than 30% in [11]; less than 30% in [12].
Regarding `Oc1ccc(/C=N/n2c(-c3ccccc3-c3ccccc3)n[nH]c2=S)c(O)c1`, the Ki in assay [1] was found to be 4.5 µM; in assay [2] it was 9 µM; in [3] (read-out: Ki), 6.4 µM; in assay [4], 12 µM.
As to `COc1ccc(O)c(-c2n[nH]c(=S)n2Cc2ccccc2)c1`, the Ki worked out at 0.59 µM at Beta-lactamase VIM-1, 4 µM in assay [1] and 1.8 µM in assay [2]. For the same molecule, the figures for the inhibition in assay [7], in [8] and in assay [9] were less than 30%, 40% and less than 30%, respectively. Besides, the MIC stood at 2 µg/mL with Klebsiella pneumoniae [5], 2 µg/mL in the assay with Klebsiella pneumoniae [6] and 32 µg/mL with Escherichia coli.
On to `O=C1OC(Cn2c(-c3ccc4ccccc4c3)n[nH]c2=S)c2ccccc21` (centres undefined), for which the Ki on Beta-lactamase VIM-1 came out at 6.3 µM; in assay [2], 8.2 µM; in assay [3] (read-out: Ki(app)), 28 µM; in [4], 9.8 µM. Moreover, the inhibition in [11] was less than 30%; in assay [15] it was less than 50%.
On to `S=c1[nH]nc(-c2ccccc2)n1[C@@H]1C[C@H]1c1ccccc1`, for which the Ki was determined as 3.1 µM at Beta-lactamase VIM-1 and 15.4 µM in [3] (read-out: Ki). The inhibition in assay [11] was 30%; in [12], less than 30%; in assay [16] it was less than 50%.
Turning to `O=C1OC(Cn2c(-c3ccccc3-c3ccccc3)n[nH]c2=S)c2ccccc21` (centres undefined), the inhibition was less than 30% in assay [7]; 30% in assay [10]; less than 50% in assay [13]; 54% in assay [9]; less than 30% in [11]; less than 50% in assay [15]. Also, the inhibition in assay [12] is 34%.
As for `S=c1[nH]nc(Cc2ccccc2)n1CCCc1ccccc1`, the inhibition in [7] is less than 30%; in [10], 30%; in assay [8], 32%; in [9], 63%; in assay [11] it was less than 30%; in assay [12] it was less than 30%.
`O=C(O)c1ccccc1/C=N/n1c(-c2cccc(-c3ccccc3)c2)n[nH]c1=S`: the Ki in assay [1] was found to be 0.2 µM; in assay [2], 0.04 µM; in assay [3] (read-out: Ki), 4.2 µM; in assay [4], 17.7 µM.
With `S=c1[nH]nc(-c2ccccc2)n1CCc1c[nH]c2ccccc12`, the inhibition was less than 30% in assay [7]; 50% in assay [10]; less than 50% in assay [13]; less than 30% in assay [9]; less than 50% in assay [14]; 50% in assay [15]. Further, the inhibition in [16] is 50%.
`S=c1[nH]nc(-c2ccccc2)n1CCCCc1ccccc1`: the Ki at Beta-lactamase VIM-1 turned out to be 1.2 µM; in assay [1], 0.23 µM; in [2] it was 0.43 µM. The inhibition in [7] is 55%; in assay [8] it was 50%; in [9], less than 30%. The MIC stood at 2 µg/mL in the assay with Klebsiella pneumoniae [5], 4 µg/mL in the assay on Klebsiella pneumoniae [6] and 64 µg/mL in the assay with Escherichia coli.
Take `S=c1[nH]nc(-c2ccccc2)n1CCc1ccc(OCc2ccccc2)cc1`: the Ki is 18.9 µM in assay [1] and 5.3 µM in assay [4]. Besides, the inhibition in [7] is less than 30%; in assay [10], 34%; in assay [13], less than 50%; in [12] it was less than 30%; in assay [16], less than 50%.
